Data on 59 molecules can be found in ChEMBL document CHEMBL1149618, “Selection, synthesis, and structure-activity relationship of tetrahydropyrido[4,3-d]pyrimidine-2,4-diones as human GnRH receptor antagonists” (Bioorg Med Chem, 2007).

Activity calls are given as the source filed them. The rule behind the calls is not given here. Bounds are passed on as bounds.

One assay addresses T1, Gonadotropin-releasing hormone receptor (Homo sapiens) (UniProt P30968).
T1 sequence (whole entry): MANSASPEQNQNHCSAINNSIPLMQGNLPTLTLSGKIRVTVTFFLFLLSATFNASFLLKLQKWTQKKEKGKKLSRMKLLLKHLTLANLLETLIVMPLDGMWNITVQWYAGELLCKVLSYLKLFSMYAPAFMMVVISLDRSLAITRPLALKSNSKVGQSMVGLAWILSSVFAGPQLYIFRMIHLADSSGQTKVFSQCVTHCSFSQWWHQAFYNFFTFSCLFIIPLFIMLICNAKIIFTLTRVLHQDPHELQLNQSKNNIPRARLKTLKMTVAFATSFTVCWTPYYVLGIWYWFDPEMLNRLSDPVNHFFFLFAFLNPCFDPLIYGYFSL
As to the kind of experiment: (§1) Displacement of [125I]His5,D-Tyr6]GnRH from human cloned GnRH receptor transfected in COS7 cells. Particulars: COS-7. Format: cell-based. The method, boiled down: (§2)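 Competition binding against the radiolabelled GnRH agonist at the cloned human GnRH receptor, following a previously published method. Only compounds above 85% UV purity at 220 and 254 nm by LC–MS were assayed. Each compound was tested at least twice.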
Background: Loss of bound radioactivity is the signal in a displacement assay; it reports binding, not function.
With `COc1ccccc1CN1CCc2c(c(=O)n(CCN(C)CCc3ccccn3)c(=O)n2Cc2c(F)cccc2F)C1`, the result was inactive.

The next assay deals with T2, Gonadotropin-releasing hormone receptor (Homo sapiens, UniProt P30968).
T2 sequence (P30968 whole entry): T1 sequence (whole entry)
Described as §1. Format: cell-based, COS-7.
Details: not given
The method, boiled down: as §2
For orientation: Ki means the dissociation constant of the complex between target and ligand, obtained from inhibition or displacement. Regarding `Cc1ccc(CN2CCc3c(c(=O)n(CC4CCCCN4)c(=O)n3Cc3c(F)cccc3F)C2)c(C)c1` (centres undefined), the inhibition constant (Ki) was over 10 µM.

Molecule `Cc1ccc(CN2CCc3c(c(=O)n(CC4CCCCN4C4CCCC4)c(=O)n3Cc3c(F)cccc3F)C2)c(C)c1` (centres undefined) returned a Ki of 0.52 µM.

In turn, `CN(CCc1ccccn1)CCn1c(=O)c2c(n(Cc3c(F)cccc3F)c1=O)CCN(Cc1cccc(Cl)c1)C2` returned a Ki of 0.85 µM.

Take `Cc1cc(Cl)ccc1CN1CCc2c(c(=O)n(CCN(C)CCc3ccccn3)c(=O)n2Cc2c(F)cccc2F)C1`: the Ki came to 0.005 µM.

As to `COc1ccc(CN2CCc3c(c(=O)n(CCN(C)CCc4ccccn4)c(=O)n3Cc3c(F)cccc3F)C2)cc1`, the affinity corresponds to a Ki of 0.1 µM.

In turn, `CN(CCc1ccccn1)CCn1c(=O)c2c(n(Cc3c(F)cccc3F)c1=O)CCN(Cc1ccc(S(C)(=O)=O)cc1)C2` came in with a Ki of 0.805 µM.

`Cc1ccc(CN2CCc3c(c(=O)n(CC4CCCN(CCc5ccccn5)C4)c(=O)n3Cc3c(F)cccc3F)C2)c(C)c1` (centres undefined) registered a Ki of 0.6 µM.

`O=c1c2c(n(Cc3c(F)cccc3F)c(=O)n1C[C@H]1CCCN1)CCN(Cc1ccc(Cl)cc1)C2` displayed a Ki of over 10 µM.

Molecule `Cc1ccc(CN2CCc3c(c(=O)n(CC4CCCCN4C)c(=O)n3Cc3c(F)cccc3F)C2)c(C)c1` (centres undefined) came in with a Ki of 1.71 µM. This counts as single-digit micromolar.

In turn, `Cc1ccc(CN2CCc3c(c(=O)n(CCN(C)CCc4ccccn4)c(=O)n3Cc3c(F)cccc3F)C2)cc1` came in with a Ki of 0.035 µM.

The molecule `Cc1c(CN2CCc3c(c(=O)n(CCN(C)CCc4ccccn4)c(=O)n3Cc3ccccc3)C2)sc2ccccc12` registered an inhibition constant Ki of 0.305 µM.

Consider `COc1cccc(-n2c(=O)c3c(n(Cc4c(F)cccc4F)c2=O)CN(Cc2ccc(C)cc2)CC3)c1`, for which the Ki is over 10 µM.

For `COc1cccc(-n2c(=O)c3c(n(Cc4c(F)cccc4F)c2=O)CN(Cc2ccncc2)CC3)c1`, the Ki was 1.58 µM.

`Cc1c(CN2CCc3c(c(=O)n(CCN(C)CCc4ccccn4)c(=O)n3CC3CCCCC3)C2)sc2ccccc12` came in with a Ki of 0.38 µM.

In turn, `COc1cccc(-n2c(=O)c3c(n(Cc4c(F)cccc4F)c2=O)CN(Cc2ccccc2OC)CC3)c1` came in with a Ki of 0.98 µM. Compared with the last molecule, the Ki is about 2.6-fold higher.

`Cc1ccc(CN2CCc3c(c(=O)n(CCN(C)CC(C)C)c(=O)n3Cc3c(F)cccc3F)C2)c(C)c1` had a Ki of 1.8 µM.

`COc1cccc(-n2c(=O)c3c(n(Cc4c(F)cccc4F)c2=O)CN(CCc2c[nH]c4ccccc24)CC3)c1` had an inhibition constant (Ki) of 2.2 µM.

In turn, `Cc1ccc(CN2CCc3c(c(=O)n(CCN(C)Cc4ccccn4)c(=O)n3Cc3c(F)cccc3F)C2)c(C)c1` registered a Ki of 0.18 µM. Compared with the last molecule, the Ki is about 12-fold lower.

Molecule `Cc1ccc(CN2CCc3c(c(=O)n(CC4CCCN(Cc5ccccn5)C4)c(=O)n3Cc3c(F)cccc3F)C2)c(C)c1` (centres undefined) yielded a Ki of 0.49 µM. This Ki lies about 2.7-fold higher than the previous one.

Take `O=c1c2c(n(Cc3c(F)cccc3F)c(=O)n1C[C@@H]1CCCCN1CCc1ccccn1)CCN(Cc1ccc(Cl)cc1)C2`: the affinity, expressed as Ki, was 2.41 µM. Against the preceding molecule, the Ki is about 4.9-fold higher.

Turning to `CN(CCc1ccccn1)CCn1c(=O)c2c(n(Cc3c(F)cccc3F)c1=O)CCN(Cc1ccc(Cl)cc1)C2`, affinity was put at a Ki of 0.017 µM.

`Cc1ccccc1CN1CCc2c(c(=O)n(CCN(C)CCc3ccccn3)c(=O)n2Cc2c(F)cccc2F)C1` returned a Ki of 0.085 µM.

For `Cc1c(CN2CCc3c(c(=O)n(CCN(C)CCc4ccccn4)c(=O)n3Cc3ccccc3F)C2)sc2ccccc12`, the Ki was found to be 0.08 µM.

The molecule `CN[C@@H](Cn1c(=O)c2c(n(Cc3c(F)cccc3F)c1=O)CCN(Cc1ccc(Cl)cc1)C2)c1ccccc1` displayed a Ki of 0.045 µM.

Turning to `COc1cccc(-n2c(=O)c3c(n(Cc4c(F)cccc4F)c2=O)CNCC3)c1`, the Ki came to 0.97 µM.

For the molecule `CSc1ccc(CN2CCc3c(c(=O)n(CCN(C)CCc4ccccn4)c(=O)n3Cc3c(F)cccc3F)C2)cc1`, affinity was put at a Ki of 0.01 µM.

As for `O=c1c2c(n(Cc3c(F)cccc3F)c(=O)n1C[C@H]1CCCN1C1CCCC1)CCN(Cc1ccc(Cl)cc1)C2`, the Ki was 1.37 µM.

`Cc1ccc(CN2CCc3c(c(=O)n(CC4CCCN(C5CCCC5)C4)c(=O)n3Cc3c(F)cccc3F)C2)c(C)c1` (centres undefined) showed an inhibition constant Ki of 2.58 µM. Against the preceding molecule, the Ki is about 1.9-fold higher.

As for `CN(CCc1ccccn1)CCn1c(=O)c2c(n(Cc3c(F)cccc3F)c1=O)CCN(Cc1ccncc1)C2`, the Ki was over 10 µM.

The molecule `CN(C)[C@@H](Cn1c(=O)c2c(n(Cc3c(F)cccc3F)c1=O)CCN(Cc1ccc(Cl)cc1)C2)c1ccccc1` registered a Ki of 0.07 µM.

In turn, `Cc1ccc(CN2CCc3c(c(=O)n(CC4CCCN(C)C4)c(=O)n3Cc3c(F)cccc3F)C2)c(C)c1` (centres undefined) came in with a Ki of over 10 µM.

`Cc1c(CN2CCc3c(c(=O)n(CCN(C)CCc4ccccn4)c(=O)n3C)C2)sc2ccccc12`: the Ki was over 10 µM.

Molecule `Cc1ccc(CN2CCc3c(c(=O)n(CC4CCCCN4Cc4ccccc4)c(=O)n3Cc3c(F)cccc3F)C2)c(C)c1` (centres undefined) came in with a Ki of 0.945 µM.

`Cc1ccc(CN2CCc3c(c(=O)n(CC4CCCN(CC(C)C)C4)c(=O)n3Cc3c(F)cccc3F)C2)c(C)c1` (centres undefined) displayed a Ki of over 10 µM.

In turn, `Cc1c(CN2CCc3c(c(=O)n(CCN(C)CCc4ccccn4)c(=O)n3Cc3c(F)cccc3C(F)(F)F)C2)sc2ccccc12` registered a Ki of 0.01 µM. In other words, the double-digit nanomolar range.

For the molecule `COc1cccc(-n2c(=O)c3c(n(Cc4c(F)cccc4F)c2=O)CN(Cc2ccc(-n4ccnc4)cc2)CC3)c1`, the affinity corresponds to a Ki of 0.54 µM.

`CCc1ccc(CN2CCc3c(c(=O)n(CCN(C)C)c(=O)n3Cc3c(F)cccc3F)C2)cc1` gave a Ki of 1.4 µM.

Molecule `O=c1c2c(n(Cc3c(F)cccc3F)c(=O)n1C[C@H]1CCCN1Cc1ccccn1)CCN(Cc1ccc(Cl)cc1)C2` registered a Ki of 0.02 µM.

With `CN(CCc1ccccn1)CCn1c(=O)c2c(n(Cc3c(F)cccc3F)c1=O)CCN(Cc1ccc(Cl)c(Cl)c1)C2`, the Ki came out at 0.255 µM.

For the molecule `CN(CCc1ccccn1)CCn1c(=O)c2c(n(Cc3c(F)cccc3F)c1=O)CCN(Cc1nc3ccccc3n1C)C2`, the Ki was over 10 µM.

The molecule `O=c1c2c(n(Cc3c(F)cccc3F)c(=O)n1C[C@H]1CCCN1CCc1ccccn1)CCN(Cc1ccc(Cl)cc1)C2` yielded a Ki of 0.01 µM.

In turn, `CCc1ccc(CN2CCc3c(c(=O)n(CCN(C)CCc4ccccn4)c(=O)n3Cc3c(F)cccc3F)C2)cc1` came in with a Ki of 0.02 µM.

Take `Cc1ccc(CN2CCc3c(c(=O)n(CCN(C)CCc4ccccn4)c(=O)n3Cc3c(F)cccc3F)C2)c(C)c1`: the affinity, expressed as Ki, was 0.005 µM.

In the case of `CN(CCc1ccccn1)CCn1c(=O)c2c(n(Cc3c(F)cccc3F)c1=O)CCNC2`, the Ki was over 10 µM.

In turn, `Cc1c(CN2CCc3c(c(=O)n(CCN(C)CCc4ccccn4)c(=O)n3Cc3c(F)cccc3F)C2)sc2ccccc12` registered a Ki of 0.015 µM.

The molecule `CN(CCc1ccccn1)CCn1c(=O)c2c(n(Cc3c(F)cccc3F)c1=O)CCN(Cc1ccc(C(C)(C)C)cc1)C2` displayed a Ki of 0.3 µM.

As for `CN(CCc1ccccn1)CCn1c(=O)c2c(n(Cc3c(F)cccc3F)c1=O)CCN(CCc1c[nH]c3ccccc13)C2`, the Ki was found to be 0.515 µM.

Turning to `CN(CCc1ccccn1)CCn1c(=O)c2c(n(Cc3c(F)cccc3F)c1=O)CCN(Cc1ccccc1)C2`, the Ki worked out at 0.99 µM.

On to `Cc1ccc(CN2CCc3c(c(=O)n(CC4CCCNC4)c(=O)n3Cc3c(F)cccc3F)C2)c(C)c1` (centres undefined), for which the Ki turned out to be 2.45 µM.

On to `Cc1ccc(CN2CCc3c(c(=O)n(CC4CCCCN4Cc4ccccn4)c(=O)n3Cc3c(F)cccc3F)C2)c(C)c1` (centres undefined), for which the affinity, expressed as Ki, was 0.025 µM.

`CCSc1ccc(CN2CCc3c(c(=O)n(CCN(C)CCc4ccccn4)c(=O)n3Cc3c(F)cccc3F)C2)cc1` yielded an inhibitory constant (Ki) of 0.015 µM.

For `Cc1ccc(CN2CCc3c(c(=O)n(CC4CCCCN4CC(C)C)c(=O)n3Cc3c(F)cccc3F)C2)c(C)c1` (centres undefined), the Ki was determined as 2.59 µM.

The molecule `O=c1c2c(n(Cc3c(F)cccc3F)c(=O)n1C[C@H]1CCCCN1CCc1ccccn1)CCN(Cc1ccc(Cl)cc1)C2` yielded a Ki of 0.03 µM.

Turning to `COc1cccc(-n2c(=O)c3c(n(Cc4c(F)cccc4F)c2=O)CN(Cc2ccccc2)CC3)c1`, the Ki was determined as 1.29 µM.

Consider `Cc1ccc(CN2CCc3c(c(=O)n(CC4CCCN(Cc5ccccc5)C4)c(=O)n3Cc3c(F)cccc3F)C2)c(C)c1` (centres undefined), for which the Ki is 0.16 µM.

For the molecule `CN(CCc1ccccn1)CCn1c(=O)c2c(n(Cc3c(F)cccc3F)c1=O)CCN(Cc1ccc(-n3ccnc3)cc1)C2`, the Ki is over 10 µM.

`CN(CCc1ccccn1)CCn1c(=O)c2c(n(Cc3c(F)cccc3F)c1=O)CCN(Cc1ccc(C(F)(F)F)cc1)C2`: the Ki turned out to be 0.03 µM.

In the case of `Cc1c(CN2CCc3[nH]c(=O)n(CCN(C)CCc4ccccn4)c(=O)c3C2)sc2ccccc12`, the Ki was over 10 µM.
